This is a sample that favours compounds with a hit; in the whole collection about 4.4% have one here.
MPTP inh = permeability transition pore inhibition | inhibition, % at 10 µM | isolated mouse mitochondria, Ca2+ swelling absorbance, 30 min | 360,000 tested, 1.4% active;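 active = inhibition of 50% or more, scaled per plate between neutral and stimulator controls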
SENP1 inh = blocks the human SENP1 SUMO protease catalytic domain. Q9P0U3. recombinant SENP1 catalytic domain, CyPet-SUMO1-YPet FRET cleavage. inhibition, % at 10 µM. 360,000 tested, 0.21% active. AID 624204;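 active = inhibition at least 30% at 10 µM, raw YFP signal under a set limit, fluorescence ratio 0.5 to 1.5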
Target sequence (Q9P0U3 419-644 limits assumed): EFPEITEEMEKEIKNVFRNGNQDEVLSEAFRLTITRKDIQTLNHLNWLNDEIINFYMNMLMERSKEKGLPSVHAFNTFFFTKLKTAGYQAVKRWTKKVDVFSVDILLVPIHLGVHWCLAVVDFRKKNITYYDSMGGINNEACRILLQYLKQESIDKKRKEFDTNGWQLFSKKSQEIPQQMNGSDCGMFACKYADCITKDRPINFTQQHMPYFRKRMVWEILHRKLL
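Test system: recombinant human SENP1 catalytic domain, His6-tagged / Medium: pH 8 Tris buffer with EDTA, NaCl, BME, BSA, NP40, catalase / Also added: SUMO1 FRET substrate flanked by Cypet and Ypet, 25 nM / Times: 50 min reaction at room temperature / Signal: FRET, CFP and YFP emission / Control set: no-enzyme low control and enzyme-plus-DMSO high control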
EBI2 block = antagonists of human EBI2 receptor. 360,000 tested, 0.81% active. P32249. inhibition, % at 5 µM. EBI2 beta-arrestin recruitment, luminescence, 7a,25-OHC stimulated. AID 651636; in the data active = inhibition above about 38%;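 note: enzyme fragment complementation signal reports receptor beta-arrestin coupling in cells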
Target sequence (P32249 whole entry, looked up, the tested form may be a part): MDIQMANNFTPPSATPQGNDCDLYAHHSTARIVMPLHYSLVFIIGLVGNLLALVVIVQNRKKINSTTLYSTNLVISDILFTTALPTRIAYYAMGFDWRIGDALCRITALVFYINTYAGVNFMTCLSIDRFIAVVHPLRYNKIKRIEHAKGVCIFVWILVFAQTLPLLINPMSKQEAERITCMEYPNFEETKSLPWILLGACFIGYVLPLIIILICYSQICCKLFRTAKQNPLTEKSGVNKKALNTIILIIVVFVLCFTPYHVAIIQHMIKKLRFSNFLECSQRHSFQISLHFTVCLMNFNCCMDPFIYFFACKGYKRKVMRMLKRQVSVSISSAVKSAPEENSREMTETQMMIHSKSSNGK
GRIN3A LBD mod = NR3A (human) ligand-binding domain modulation. NR3A LBD differential scanning fluorimetry, Tm shift; 0% = protein alone, 100% = glycine-bound protein. Tm shift relative to glycine control, % at 25 µM. 340,000 tested, 2.5% active;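 active = melting temperature shift of at least 10% of the positive control shift, at one fixed dose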
Rh123 counter = membrane potential counter-screen of mitochondrial pore inhibitors | shares compounds with MPTP inh | isolated mitochondria, Rhodamine 123 fluorescence | inhibition, % at 10 µM | 5,000 tested, 78% active; in the data active = inhibition above about 22%
MPTP abs DR = MPTP inhibition, dose response swelling confirmation; shares compounds with MPTP inh; isolated mitochondria swelling, absorbance; IC50, µM; 780 tested, 58% active; in the data active = IC50 below about 20 µM
MPTP cs DR = MPTP inhibitor counter-screen activity, dose response; shares compounds with MPTP inh; isolated mitochondria counterscreen, fluorescence read-out; IC50, µM; 780 tested, 49% active; AID 651564; in the data active = IC50 below about 80 µM
Each line names hits and unclear results; the compound was inactive in the other large screens (follow-up assays come after a bar, where shown); ! = a repeat was not active.

O=[N+]([O-])c1ccc(Nc2c3ccccc3nc3ccccc23)cc1	MPTP inh 80 | Rh123 counter 77
COc1ccc(C2/C=C\CN(C(=O)Nc3ccc(C(F)(F)F)cc3)CC(=O)N2Cc2ccc(F)cc2)cc1 (stereo not drawn)	MPTP inh 102.9 | Rh123 counter 100.1
CC(C)CNC(=O)COC(=O)Cc1ccc(Cl)cc1	none
Cc1ccc(N(CC(=O)NC2CCCC2)C(=O)c2c(C)noc2C)cc1C	none
CN(C)CCCN(C(=O)c1ccc(Br)s1)c1nc2cc3c(cc2s1)OCCO3	MPTP inh 76 | Rh123 counter inactive
COc1ccc(C(=S)N2CCN(C)CC2)cc1	none
COc1cccc(/C=C2/Sc3ccc(C(=O)NCCN4CCCCCC4)cc3NC2=O)c1	MPTP inh 95 | Rh123 counter inactive
Cc1[nH]n(-c2ccccc2)c(=O)c1N=Nc1c(O)cc(S(=O)(=O)N(C)C)c2ccccc12	MPTP inh 81 | Rh123 counter 42
CN1C(=O)/C(=C\c2cc(N=Nc3ccccc3)ccc2O)SC1=S	MPTP inh 100.2 | Rh123 counter 76.1
O=C(O)CCC(=O)Nc1ccc(/C=C/C(=O)C2CC2)cc1	none
Clc1cccc(Nc2nc(-c3ccncc3)nc3ccccc23)c1	MPTP inh 69 | Rh123 counter 83
CC(=O)c1ccc(N/C=C\C(=O)c2ccc(C)cc2)cc1	none
CN(CCOc1ccccc1)C(=O)c1cc(S(=O)(=O)N2CCCCC2)ccc1Cl	none
CCN(CC)c1ccc(/C=C2/C(=O)c3ccc(C(=O)O)cc3C2=O)cc1	MPTP inh 72 | Rh123 counter inactive
Cc1cccc(NC(=S)NNc2cccc(Cl)c2)c1	none
Cc1ccc(-n2c(C)cc(=O)cc2C)cc1[N+](=O)[O-]	none
CCOC(=O)c1ccc(N2CCN(c3ccccc3F)CC2)c(NC(=O)Nc2ccccc2)c1	MPTP inh 96.0 | Rh123 counter 86.9
CC(=O)c1cccc(NS(=O)(=O)c2ccc(N/C=C\C(=O)c3ccc(C)cc3)cc2)c1	MPTP inh 106 | Rh123 counter 85
CCN(CC)C(=O)CSc1nnc(-c2ccccn2)n1-c1ccccc1OC	none
N#Cc1cc2c(nc1SCC(=O)Nc1sc3c(c1C#N)CCC3)CCC2	none
COc1ccc(CCNc2ncnc3c2oc2ccccc23)cc1OC	MPTP inh 97 | Rh123 counter 99
O=C(Nc1ccccc1)Nc1nc(-c2ccc(Cl)cc2)cs1	none
O=C(O)c1ccc2oc(=O)c(S(=O)(=O)c3ccc(F)cc3)cc2c1	none
Cc1ccc(OCCNCC(O)COc2ccccc2)cc1 (stereo not drawn)	none
Cc1ccc(S(=O)(=O)Nc2ccccc2CNc2ccc(Br)cn2)cc1	MPTP inh 68, GRIN3A LBD mod 14 | Rh123 counter 70
CC(C)c1ccc(CNc2ccc([N+](=O)[O-])cn2)cc1	none
Cc1ccc(NC(=O)CSc2n[nH]c(C)c2[N+](=O)[O-])cc1	none
C/C(Cc1ccccc1)=N\NC(=O)CNC(=O)c1ccccc1F	none
COc1ccc(NC(=S)NC(NC(=O)c2ccccc2Cl)C(Cl)(Cl)Cl)c([N+](=O)[O-])c1 (stereo not drawn)	MPTP inh 66 | Rh123 counter 66
O=[N+]([O-])c1cccc(NC(=S)NCCc2ccccc2)c1	MPTP inh 95, GRIN3A LBD mod 33 | Rh123 counter 96
COc1cc2c(cc1OC)C(C)N(C(=O)c1cc3c(=O)oc4ccc(C)cc4c3s1)CC2 (stereo not drawn)	none
O=[N+]([O-])c1ccc(NC(=S)N2CCc3ccccc32)cc1	none
COc1cccc(CCNC(=O)c2cc(COc3c(F)cccc3F)on2)c1	none
O=C1NC(=S)SC1=Cc1ccc(Cl)cc1	MPTP inh 94.6 | Rh123 counter 78.8
Cc1nccc(-c2cccc(NC(=O)Nc3ccc(Cl)cc3)c2)n1	MPTP inh 82.7, GRIN3A LBD mod 24.6 | Rh123 counter 93.2
Cc1ccc(NC(=S)Nc2ccc(Br)cc2)cc1	none
CC(C)(O)CCc1c(-c2ccc(O)cc2O)oc2c3c(cc(O)c2c1=O)OC(C)(C)C=C3	none
COc1cc(C(C)=O)ccc1OCC(=O)NCC1(N2CCCCC2)CCCCC1	none
O=C(Nc1ccc(OCC(F)(F)C(F)F)cc1)c1ccncc1	none
COC(=O)c1ccc2nc(C3CCCCC3)c(CC(C)(C)C)n2c1	none (no result: GRIN3A LBD mod)
c1ccc(-c2cc(-c3nc4ccccc4[nH]3)c3ccccc3n2)cc1	MPTP inh 98.0, GRIN3A LBD mod 22.2 | Rh123 counter 83.4
COCc1cc(=O)[nH]c2cc(NC(=O)c3cccc(OC)c3)c(C)cc12	none
Cc1ccccc1NC(=O)C(C)OC(=O)C1CC(=O)N(Cc2ccco2)C1 (stereo not drawn)	none
CCCCn1c(=O)[nH]c(=O)c2c1nc(-c1ccccn1)n2CC	none
CCN=c1scc(-c2ccccc2)n1/N=C/c1ccccn1	MPTP inh 66 | Rh123 counter 46
Cn1nc(C(F)(F)F)c2cc(C(=O)Nc3ccc(C(F)(F)F)cc3)sc21	MPTP inh 91, GRIN3A LBD mod 15 | Rh123 counter 75
Cc1ccc(C(=O)Nc2ccc(Cc3ccncc3)cc2)cc1[N+](=O)[O-]	MPTP inh 99.1 | Rh123 counter 64.2
Cc1ccc(C)c(N(C(=O)c2ccco2)C(C(=O)NC2CCCC2)c2ccco2)c1 (stereo not drawn)	none
Fc1cccc(NC(=S)NCCc2ccccc2)c1	MPTP inh 71, GRIN3A LBD mod 28 | Rh123 counter 87
Fc1c(F)c(C(F)(F)F)c(F)c(F)c1N/N=C\c1cccs1	MPTP inh 87, GRIN3A LBD mod 22 | Rh123 counter 70
c1ccc(CNc2ncnc3c2oc2ccccc23)nc1	none
N#C/C(=N\Nc1cccc([N+](=O)[O-])c1)C(=O)c1ccc(Br)cc1	MPTP inh 93, GRIN3A LBD mod 29 | Rh123 counter 41
CCCN1C(=O)/C(=C/c2ccc(C)o2)SC1=Nc1ccc(OC)cc1	MPTP inh 64.5 | Rh123 counter inactive | MPTP abs DR inactive | MPTP cs DR inactive
CN1CCCN(C(c2ccccc2)c2ccc(Cl)cc2)CC1 (stereo not drawn)	MPTP inh 99 | Rh123 counter inactive

Compound activity from PubChem.
